High-throughput results deposited in PubChem by Sanford-Burnham Center for Chemical Genomics.
Hits are enriched below; roughly 2.5% of the tested compounds scored in any of these assays.
SENP8 block-1 – human SENP8 protease inhibitors, primary screen, biochemical, fluorescence, Nedd8 protein substrate, uHTS; Sentrin-specific protease 8 (Homo sapiens), Q96LD8; recombinant SENP8; inhibition, % at 20 µM; hit rate 0.64% among 360,000; AID 602440, 2012; in the data active = inhibition mostly above about 40%, no sharp cut-off; inactive = mostly below about 27%
SENP1 inh – human SENP1 catalytic domain inhibitors, primary screen, biochemical, FRET, uHTS; recombinant SENP1 catalytic domain, CyPet-SUMO1-YPet FRET cleavage; inhibition, % at 10 µM; hit rate 0.21% among 360,000;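 active = inhibition at least 30% at 10 µM, raw YFP signal under a set limit, fluorescence ratio 0.5 to 1.5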;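 also: 0% = enzyme with DMSO and 100% = no enzyme wells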
Target sequence (Q9P0U3 419-644 limits assumed): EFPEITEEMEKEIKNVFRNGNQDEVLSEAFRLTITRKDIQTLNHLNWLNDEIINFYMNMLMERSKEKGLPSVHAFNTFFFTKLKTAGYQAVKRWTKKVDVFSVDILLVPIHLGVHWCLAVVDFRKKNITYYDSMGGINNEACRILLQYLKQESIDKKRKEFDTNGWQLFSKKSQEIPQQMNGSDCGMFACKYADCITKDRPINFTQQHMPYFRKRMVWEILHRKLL
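Controls: no-enzyme wells low, DMSO-plus-enzyme wells high control. Test system: human recombinant His6-tagged SENP1 catalytic domain enzyme. Reagent: SFCypet-SUMO1-SFYpet FRET protein substrate, 25 nM final. Doses: one dose per compound, 10 µM, 0.5% DMSO. Detection: FRET, CFP and YFP emission. Timing: 50 min reaction at room temperature.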
SENP7 inh – SENP7 protease inhibitors, primary screen, biochemical, luminescence, uHTS | Sentrin-specific protease 7 (Homo sapiens), Q9BQF6 | recombinant SENP7, Z-RLRGG-aminoluciferin luminescence, 40 min | inhibition, % at 5 µM | hit rate 1.5% among 330,000;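 active = inhibition above about 50% at the single test dose, limit read from the data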;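 also: plate controls were DMSO with enzyme for no effect and no enzyme buffer wells for full effect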
SENP6 inh – SENP6 protease inhibitors, primary screen, biochemical, luminescence, uHTS. Sentrin-specific protease 6 (Homo sapiens), Q9GZR1. Recombinant SENP6 catalytic domain, aminoluciferin luminescence. inhibition, % at 10 µM. hit rate 1.8% among 330,000;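 active = inhibition above about 50% at the single tested dose, limit read from the data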;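 also: plate controls were DMSO wells with enzyme for no effect and DMSO wells lacking enzyme for full effect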
SENP8 block-2 – SENP8 protease inhibitors, primary screen, biochemical, luminescence | purified SENP8, Z-RLRGG-aminoluciferin cleavage | inhibition, % at 10 µM | hit rate 1.2% among 330,000; in the data active = inhibition above about 50%
SENP8 confirm – SENP8 protease inhibitors, retest, confirmation, biochemical, luminescence, single concentration; shares compounds with SENP7 inh; Recombinant SENP8, Z-RLRGG-aminoluciferin luminescence, 60 min; inhibition, % at 12.5 µM; hit rate 40% among 6,200;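 active = mean inhibition across replicates above about 50%, limit read from the data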
SENP6 confirm – SENP6 protease inhibitors, confirmation, biochemical, luminescence, single concentration; inhibition, % at 12.5 µM; AID 488915, 2010; hit rate 58% among 6,200; recombinant SENP6, Z-RLRGG-aminoluciferin luminescence; shares compounds with SENP7 inh
SENP7 conf – SENP7 protease inhibitors, retest, confirmation, biochemical, luminescence, single concentration; inhibition, % at 12.5 µM; hit rate 69% among 6,200; shares compounds with SENP7 inh; recombinant SENP7, Z-RLRGG-aminoluciferin luminescence, 40 min
Casp3 SENP sel – caspase-3 protease inhibitors, confirmation, selectivity assay for SENP inhibitor project, biochemical, single concentration; hit rate 60% among 6,200; AID 488918, 2010; shares compounds with SENP7 inh; purified caspase-3, Z-DEVD-aminoluciferin luminescence, 60 min; inhibition, % at 12.5 µM;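 active = mean inhibition above about 50%, limit read from the data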;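 also: plate controls were enzyme with DMSO for no effect and wells without caspase-3 for full effect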
Target sequence (P42574 28-227 limits assumed): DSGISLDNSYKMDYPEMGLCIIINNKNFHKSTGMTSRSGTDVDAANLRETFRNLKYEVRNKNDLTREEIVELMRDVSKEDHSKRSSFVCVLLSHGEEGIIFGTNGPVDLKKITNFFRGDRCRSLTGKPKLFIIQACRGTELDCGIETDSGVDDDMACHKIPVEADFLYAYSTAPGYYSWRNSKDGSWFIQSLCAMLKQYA
Luc interf – luminescence interference (SENP counter-screen) | shares compounds with SENP7 inh | Pre-incubated SENP8/Z-RLRGG-aminoluciferin, luciferase luminescence interference | inhibition, % at 12.5 µM | hit rate 39% among 6,200;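 active = mean inhibition above about 50% when retested at one dose, limit read from the data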;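 also: plate controls were DMSO wells with completed reaction for no effect and substrate without enzyme for full effect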
The depositor's hits bear a star; / = not tested or not shown.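 The calls were made as follows, unless noted: active = mean inhibition above about 50% in the one-dose retest (limit read from the data); inactive = the rest.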

SMILES	SENP8 block-1	SENP1 inh	SENP7 inh	SENP6 inh	SENP8 block-2	SENP8 confirm	SENP6 confirm	SENP7 conf	Casp3 SENP sel	Luc interf
CC(C)c1ccc(-c2nc3ccccc3s2)cc1	-7	1	100*	98*	98*	98*	100*	102*	97*	97*
Cc1ccsc1/C=N/Nc1ccc(C(=O)O)cc1	-116	-17	99*	97*	96*	99*	100*	103*	98*	98*
C/C(=N/NC(=O)c1cc(C2CC2)[nH]n1)c1cccs1	30	3	66*	30	46	64*	62*	88*	89*	71*
O=c1[nH]c2ccccc2nc1/C=C/c1ccc(Cl)cc1	-377	-22	72*	-10	-1	1	2	2	4	2
Cn1c(/C=N/Nc2nc3ccccc3[nH]2)nc2ccccc21	16	0	74*	83*	60*	62*	59*	82*	52*	15
CN1CCn2cnc(C(=O)NCCCCCNC(=O)OC(C)(C)C)c2C1=O	3	0	/	/	/	/	/	/	/	/
COc1ccc(/C=N/Nc2nccnc2Cl)c(OC)c1	-161	-28	98*	93*	91*	96*	97*	103*	98*	95*
Oc1ccc(Cl)cc1/C=C/c1ccc2cccc(O)c2n1	-73	75	-9	30	-9	/	/	/	/	/
Cc1ccc(-n2nnc(-c3nccs3)n2)cc1	14	-1	98*	94*	94*	97*	97*	101*	97*	94*
CC1=NN(C(N)=S)C(=O)C1N=Nc1ccc(O)cc1 (centres undefined)	0	4	22	28	13	/	/	/	/	/
COc1ccc(-c2csc(COC(=O)C(C)(C)C)n2)cc1	14	2	31	14	-4	/	/	/	/	/
COCCN1CCN(C(=O)c2cc(COc3ccc(Cl)cc3OC)on2)CC1	8	0	-9	10	-3	/	/	/	/	/
Cn1nc([N+](=O)[O-])nc1N1CCOCC1	-1	2	10	5	61*	-13	5	-3	-4	-3
C=CCNC(=O)c1ccc(NC(=O)C2=CSCCO2)cc1	4	2	77*	73*	69*	74*	72*	93*	90*	73*
CCOc1ccc(-c2nc(C)c(C(C)=O)n2O)cc1	14	1	-14	0	-1	/	/	/	/	/
CCn1cc(CN2CCCC(C(=O)Nc3cccc(-n4cccn4)c3)C2)cn1 (centres undefined)	24	-1	/	/	/	/	/	/	/	/
O=C(Nc1nc2ccccc2[nH]1)c1cc(F)cc(F)c1	-14	-1	54*	55*	28	28	33	73*	66*	16
N#CC(c1ccc(Cl)cc1)c1ccc(Cl)nn1 (centres undefined)	23	2	-8	-10	5	/	/	/	/	/
